Htt clearance: compounds clearing mutant huntingtin protein; 0.42% of 47,000 active; AID 853; inhibition, % at 1.5 µM; HeLa Exon1htt(103Q)mCFP, aggregate imaging; zero = plate's median compound well;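 active means inhibition of aggregate fluorescence above about 70%, also judged a hit by eye on the cell image, limit read from the data, passing the limit was not always enough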;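 further: cells exposed to compound for three days before fixation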
M1 agonist: agonists of M1 muscarinic receptor; CHO-M1 cells, Fluo-4 calcium fluorescence, agonist mode; stronger effect = higher value; B-score at 10 µM; 3% of 64,000 active;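 active means fluorescence rise, raw or as B-score row- and column-corrected plate score, outside the 99.7% band of its plate's samples, either direction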
HEK293 NFkB inh: inhibitors of the PMA/ionomycin-induced NF-kB reporter in HEK293 cells; inhibition, % at 3 µM; 0.21% of 62,000 active; HEK-293 NF-kB luciferase reporter, luminescence;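 active means inhibition above the mean of all tested compounds plus 3 SD, cut at about 40% in these data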;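 further: 0% = stimulated DMSO wells and 100% = 10 µM reference inhibitor 5653914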
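System – HEK-293 cells with stable firefly luciferase reporter driven by four HIV NF-kB elements · Doses – one dose, 3 µM · Schedule – 1 h compound pre-incubation, 16 h PMA/ionomycin at 37 °C · Technique – luminescence from luciferase substrate reagent · Measure – percent inhibition normalized per plate to DMSO and reference-inhibitor controls · Replicates – tested once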
Jurkat viability: cytotoxic compounds reducing Jurkat cell viability; inhibition, % at 4 µM; 1.2% of 56,000 active; AID 463; Jurkat E6.1 viability, ATP luminescence, 48 h;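 active means inhibition above the mean inhibition of all tested compounds plus 3 SD, cut at about 28% in these data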
D1 allo mod: allosteric modulators of human D1 dopamine receptor; P21728; HEK293 D1, CRE-luciferase, dopamine EC30 potentiation; actives deviate in either direction; 5.9% of 58,000 active; B-score at 10 µM;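 active means luminescence count or its row- and column-corrected plate score outside the 99.7% band of the plate's sample wells, on either side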
M1 antagonist: blocks the rat M1 muscarinic receptor response to acetylcholine | P08482 | CHO-M1 cells, Fluo-4 calcium, ACh EC80 antagonist mode; stronger effect = lower value | B-score at 10 µM | 3.4% of 64,000 active | AID 628;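 active means calcium fluorescence response, raw or row-and-column corrected B-score, differing from the plate sample mean either way at a set confidence level, mostly lower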
Target sequence (P08482 whole entry, looked up): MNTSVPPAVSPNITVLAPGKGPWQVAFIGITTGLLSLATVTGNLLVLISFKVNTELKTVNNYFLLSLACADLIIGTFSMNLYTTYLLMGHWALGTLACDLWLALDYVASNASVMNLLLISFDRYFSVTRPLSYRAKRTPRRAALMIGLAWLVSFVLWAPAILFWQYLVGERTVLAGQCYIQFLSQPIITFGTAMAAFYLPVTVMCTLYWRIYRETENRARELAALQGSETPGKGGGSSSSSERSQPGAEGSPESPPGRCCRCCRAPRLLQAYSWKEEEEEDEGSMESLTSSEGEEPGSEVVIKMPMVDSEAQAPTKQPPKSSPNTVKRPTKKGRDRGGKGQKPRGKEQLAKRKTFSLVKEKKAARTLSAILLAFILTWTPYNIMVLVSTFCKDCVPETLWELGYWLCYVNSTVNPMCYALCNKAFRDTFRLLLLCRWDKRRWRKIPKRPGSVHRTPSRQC
D1 mod confirm: confirmation of human D1 dopamine receptor allosteric modulators. shares compounds with D1 allo mod. HEK293 D1 CRE-luciferase, dopamine EC30 potentiation; stronger effect = higher value. luminescence at 10 µM. 88% of 2,200 active. AID 642;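 active means luminescence in either of two replicates above the same-plate mean plus 3 SD of the low-dose dopamine control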
D1 no dopamine: D1 (human) signaling in absence of dopamine | 0.8% of 1,900 active | luminescence at 10 µM | shares compounds with D1 allo mod | HEK293 D1 CRE-luciferase, luminescence, no dopamine; stronger effect = higher value; in the data active means luminescence above about 3900
Isoprot counter: isoproterenol response counter-screen activity for D1 modulators; luminescence at 10 µM; HEK293 D1 CRE-luciferase, isoproterenol EC30 counter-screen; stronger effect = higher value; 63% of 2,200 active; shares compounds with D1 allo mod; AID 647;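 active means luminescence in either replicate above plate mean of wells with a partly effective reference agonist dose plus 3 SD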;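 further: isoproterenol raises cAMP through native beta-adrenoceptor Gs so signal bypasses D1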
* hit, by the source's call; x = no result shown. Shown are actives, neighbours in structure and some others; about 9.5% of the full set was active somewhere.

SMILES	Htt clearance	M1 agonist	HEK293 NFkB inh	Jurkat viability	D1 allo mod	M1 antagonist	D1 mod confirm	D1 no dopamine	Isoprot counter
O=C(NCc1ccc(Cl)cc1)c1noc2c1CCCCC2	x	0.099	16	5	1.2	0.32	x	x	x
Cc1nnc(NC(=O)CSc2nnc(Cc3cccn3C)n2-c2cccc(C(F)(F)F)c2)s1	x	-0.27	11	-12	3.4*	0.77	5796	1516	2684
Cc1cccc(C2CC(c3ccc(F)cc3)Nc3nc(N)nn32)c1 (stereo unspecified)	x	0.35	4	-1	4.7*	-0.083	11784*	1444	3108
COc1cc(-n2c(C)nc3cc(C(=O)N4CCOCC4)ccc32)cc(OC)c1OC	x	-0.73	11	-7	0.28	-0.85	x	x	x
Nc1c(S(=O)(=O)c2cccs2)c2nc3ccccc3nc2n1CC1CCCO1 (stereo unspecified)	-34	0.72	22	-3	5.9*	-0.086	12068*	1576	3268*
N#Cc1nc(-c2cccs2)oc1NCc1ccco1	x	-0.54	9	-3	9.2*	0.29	14284*	x	4016*
CCc1nc(C)c(-c2ccccc2)c(=O)[nH]1	x	-0.34	2	-1	-0.13	0.12	x	x	x
CCn1nc(C(=O)NC2=NCCS2)c2ccccc2c1=O	-228	-1	11	x	2.9*	-0.16	9356*	1640	2924
CN(C)CCNC(=O)CN1C(=O)COc2ccc(C(C)(C)C)cc21	-412	x	x	x	x	x	x	x	x
CCC1CCCCN1C(=O)Cn1c(C(=O)OC)cc2ccsc21 (stereo unspecified)	x	-0.13	17	4	1.1	0.096	x	x	x
Nc1nc(SCc2ccc3c(c2)OCCO3)n[nH]1	-76	-0.011	8	1	4.9*	0.57	9268*	1676	2912
Cc1oc2ccc(OCC(N)=O)cc2c1C(=O)OC(C)C	x	-0.092	7	0	4.6*	1.6	6628*	1556	2732
NC(=O)c1cc(-c2ccccc2)nc(N2CCCCCC2)n1	12	0.11	9	2	2.7*	1	6540*	1320	2668
CC(=O)N(CC1CCCO1)c1nnc(-c2cnccn2)s1 (stereo unspecified)	x	-0.47	10	-3	-1.7	0.51	x	x	x
CCn1c(-c2ccsc2)nc2c1c(=O)[nH]c(=O)n2Cc1ccccc1	x	-0.035	27	2	6.3*	0.62	16576*	1684	3544*
COC(=O)CSC1=C(C#N)C(c2cccc(OC)c2)CC(=O)N1 (stereo unspecified)	-320	-1	8	11	1.9*	2.1	5484	1664	2468
COCCn1c(-c2ccco2)nc2nc3ccccc3nc21	x	-0.74	15	7	9.2*	0.037	16228*	1728	3820*
CCCn1c(C)cc(=O)c2cc(NC(=O)c3ccccn3)ccc21	23	0.41	25	1	0.062	-0.7	x	x	x
Cc1nnc(SCCn2c(N3CCCC(C)C3)nc3c2c(=O)[nH]c(=O)n3C)s1 (stereo unspecified)	x	-0.59	-8	2	4.1*	0.97	9916*	1740	2832
COC(=O)c1nn(-c2ccccc2)c(Sc2ccc(C)cc2)c1/C=N/O	27	x	x	x	x	x	x	x	x
CN1CCN(CCNC(=O)c2cc3c(=O)n(C)c4ccccc4c3n2C)CC1	x	0.17	4	4	4.6*	-0.23	5788	x	2120
COC(=O)CSc1nc(NCC(C)C)nc(N2CCOCC2)n1	-26	-0.51	15	-7	0.44	-0.52	x	x	x
COc1cccc(C2CC(c3ccccc3Cl)n3ncnc3N2)c1 (stereo unspecified)	x	-0.46	6	0	1.2	0.17	x	x	x
CCCn1c(CCc2ccccc2)nnc1SCC(=O)N1CCOCC1	38	0.42	12	-11	3.2*	1	4772	1664	2068
CCN(CC)S(=O)(=O)c1cc(C(=O)n2cccn2)c(Cl)cc1Cl	-86	-0.29	4	-1	0.78	0.061	x	x	x
SMILES	Htt clearance	M1 agonist	HEK293 NFkB inh	Jurkat viability	D1 allo mod	M1 antagonist	D1 mod confirm	D1 no dopamine	Isoprot counter
COc1ccc(-c2nn(C)c(=O)c3ccccc23)cc1CNC(=O)c1ccco1	x	0.3	15	11	4.5*	-0.87	16184*	1660	4044*
CC1=C(C)/C(=N\OS(=O)(=O)c2ccccc2)C=CC1=O	-46	x	x	x	x	x	x	x	x
O=C(O)c1ccc(CS(=O)(=O)c2cccc(C(F)(F)F)c2)o1	x	-0.59	7	-3	-0.041	-0.42	x	x	x
Nc1nonc1-n1nncc1-c1ccccc1	x	0.39	22	x	5.9*	0.91	10724*	1496	3176*
Cn1c(=O)[nH]c(=O)c2c1nc(NC1CCCCC1)n2Cc1ccccc1	x	0.31	12	-1	6.8*	0.015	8436*	1500	3656*
COc1ccc(S(=O)(=O)N2CCN(c3ccccn3)CC2)cc1OC	-1	-0.17	21	-3	5.3*	0.1	6880*	x	2540
CCOC(=O)c1c(N)c(C#N)c2n1CCCCC2	x	0.043	-9	-2	11*	0.0023	10284*	1420	3312*
Cc1nnc(SCCn2c(N3CC(C)CC(C)C3)nc3c2c(=O)[nH]c(=O)n3C)s1 (stereo unspecified)	x	-1.7	11	0	0.35	-0.73	x	x	x
CCCSc1nc2c(cnn2-c2ccc(C)cc2)c(=O)[nH]1	-10	-0.12	11	-8	10*	0.48	20136*	1696	3796*
O=c1c2cn[nH]c2nc(SCc2ccc3c(c2)OCCO3)n1-c1ccccc1	x	-0.45	8	x	7.9*	0.55	11032*	1768	4760*
COc1cccc(C2=CC(c3ccc(N(C)C)cc3)n3nnnc3N2)c1 (stereo unspecified)	-7	0.59	x	x	x	-0.0011	x	x	x
COc1cc(-c2nc3n(n2)C(c2cccc(OC)c2OC)C2=C(CCCC2=O)N3)cc(OC)c1OC (stereo unspecified)	x	-0.47	2	-2	-0.046	-0.6	x	x	x
CCOc1ccc(-c2nnc3n2N=C(c2ccc(OC)cc2)CS3)cc1	x	-0.43	8	x	x	1	x	x	x
CCN1C(=O)c2cccc3c(S(=O)(=O)Nc4ccccc4)ccc1c23	-65	x	x	x	x	x	x	x	x
Cc1ccc(-c2cc(C(F)(F)F)n3ncc(C(=O)N4CCN(C)CC4)c3n2)cc1	-24	0.38	4	1	0.41	0.54	x	x	x
CCn1c(SCC(=O)OC)nc2sc3c(c2c1=O)CCC3	-4	-0.36	x	x	16*	-1.1	16808*	1576	4628*
CCN(c1ccccc1)S(=O)(=O)c1ccc(F)c(C(=O)O)c1	x	0.3	5	-3	-0.14	0.021	x	x	x
CCCCCn1c(SCC(=O)OC)nc2c1c(=O)[nH]c(=O)n2C	x	-0.13	2	-6	4.2*	-0.071	14176*	1660	2844
COc1ccc(-c2nc(-c3cccs3)c(-c3cccs3)[nH]2)cc1O	11	1.4	3	6	2.8*	-0.3	7608	1828	2520
